The text below walks through data of ChEMBL document CHEMBL1126947, “Synthesis and evaluation of 1-acyl-1,2-bis(methylsulfonyl)-2-(2- chloroethyl)hydrazines as antineoplastic agents” (J Med Chem, 1993).

For orientation: T/C means the result in the treated group divided by that in the control group, in per cent.

The nature of series [1]: Relative rate of decomposition is the rate of decomposition of acyl compound to that of rate of decomposition of compound. Type of series: ADME. The essentials: (§1)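 Decomposition was followed at 37 °C, pH 7.4, by phenol red (20 mg/L) acidification at 560 nm in 1 mM potassium phosphate. Drug was at 1 mM final, added from a DMSO stock. Rates were calculated as 3 H⁺ per mol for acyl compounds, calibrated with HCl standards. The relative rate is the acyl compound rate divided by the reference tris(sulfonyl) rate.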

Series [2] deals with Mus musculus. The series is described as follows: Compound was tested for percent cures (60-day survivors) in mice at 20 mg/kg. Type of series: functional. The essentials: (§2)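 L1210 leukemia was passaged in donor CD2F1 mice. Each recipient mouse received 10⁵ cells. Drug was given ip in 100% DMSO once daily for 6 days, starting 24 h after implantation, at 5–20 mg/kg. Groups were 5–10 mice, with vehicle controls. %T/C = mean survival treated/control × 100, excluding cures. Cures = 60-day survivors. Body-weight change during therapy was taken as toxicity.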

Series [3] in a line: Relative rate of decomposition is the rate of decomposition in the presence of 2% serum/rate of hydrolysis in buffer alone. Type of series: ADME. The essentials:
(§3)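 Hydrolysis was followed by phenol red acidification (560 nm) at pH 7.4, 37 °C, in weak phosphate buffer containing 2% CD-1 mouse serum. Serum came from female CD-1 mice bled by cardiac puncture: blood from 3 mice was pooled, clotted 30 min at 37 °C, centrifuged, and kept on ice ≤6 h. HCl calibration was done in the serum mixture. The relative rate is the serum rate divided by the buffer rate.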

The nature of series [4]: Rate of decomposition in presence of CD-1 mouse serum. Type of series: ADME. The essentials: as §3
Series [5] in a line: Relative rate of decomposition is the rate of decomposition in the presence of 10 mMGSH/rate of decomposition in buffer alone. It is filed as ADME. The essentials: (§4)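 Phenol red acidification (560 nm) was run in 1 mM potassium phosphate, pH 7.4, 37 °C, with 10 mM GSH added and 1 mM drug. Rates assumed 2 H⁺ released per mol during GSH-initiated decomposition. HCl calibration was done in the GSH-containing mixture. The relative rate is the GSH rate divided by the buffer-alone rate.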

For series [6], the system named is Mus musculus. The series is described as follows: Average survival time of treated/control mice X 100 was determined at 20 mg/kg. It is filed as functional. The essentials: as §2
Series [7] is described as follows: Rate of decomposition in presence of 10 mM glutathione (GSH). Type of series: ADME. The essentials: as §4
The subject of series [8] is L1210. Briefly: Average percent change in body weight against L1210 leukemia in mice at 20 mg/kg. It is filed as functional, Mus musculus. The essentials:
(§5)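 L1210 leukemia, 10⁵ cells ip per recipient mouse (cells from ip passage in CD₂F₁ donors plus culture). Drug ip in 100% DMSO, ≤0.025 mL, once daily ×6 starting 24 h after implantation; groups of 5 mice (5–10 per group per footnote). Toxicity read-out: average percent change in body weight from onset to termination of therapy; vehicle-treated tumor-bearing controls included.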

Series [9] is described as follows: Initial rate of decomposition (1 mM) in 1 mM potassium phosphate buffer. The note with it: 1000 µM. It is filed as ADME. The essentials: as §1
Series [10] relates to L1210. Briefly: Average percent change in body weight against L1210 leukemia in mice at 10 mg/kg. It is filed as functional, Mus musculus. The essentials: as §5
Series [11] deals with Mus musculus. Briefly: Compound was tested for percent cures (60-day survivors) in mice at 10 mg/kg. It is filed as functional. The essentials: as §2
In series [12] the test system is L1210. Briefly: Average percent change in body weight against L1210 leukemia in mice at 60 mg/kg. Type of series: functional, Mus musculus.
Series [13] has as its system Mus musculus. Briefly: Compound was tested for percent cures (60-day survivors) in mice at 60 mg/kg. It is filed as functional.
For series [14], the system named is Mus musculus. Briefly: Average survival time of treated/control mice X 100 was determined at 10 mg/kg. Type of series: functional. The essentials:
as §2

Series [15] has as its system M5076. The series is described as follows: Optimal Antitumor Effect was expressed as % T-C against M5076, sc leukemia in mice (i.v.) 36 mg/kg. Type of series: functional, Mus musculus. The following applies: route intravenous. The essentials: (§6)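 Second M5076 sc experiment in C57BL/6 mice: drug iv in 100% DMSO, fixed 10 μL, every other day ×5 from day 1; eight mice/group. Outputs: %T/C (median survival ratio) and T − C growth delay to 1 g tumor, treated minus control.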

In a further series the test system is P388. The series is described as follows: Optimal Antitumor Effect was expressed as cures/total against P388, ip, leukemia in mice (i.p.) 200 mg/kg; 3/6. Type of series: functional, Mus musculus. The note with it: route intraperitoneal.
Series [16] concerns L1210. The series is described as follows: Average percent change in body weight against L1210 leukemia in mice at 7.5 mg/kg. It is filed as functional, Mus musculus. The essentials: as §5
In series [17] the test system is M109. Briefly: Optimal Antitumor Effect was expressed as % T/C against M109, sc leukemia in mice (i.v.) 60 mg/kg. The following applies: route intravenous. It is filed as functional, Mus musculus. The essentials: (§7)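 M109 lung carcinoma implanted sc (fragments passaged in Balb/c mice); drug iv in 10% DMSO in saline, 0.01 mL/g, every third day ×4 starting day 1. Eight mice/group, ≥3 dose levels. Read-outs: %T/C from median survival, and T − C = difference in median days for treated vs untreated tumors to reach 1 g (1 mm³ = 1 mg).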

The subject of series [18] is M5076. The series is described as follows: Optimal Antitumor Effect was expressed as % T/C against M5076, sc leukemia in mice (i.v.) 20 mg/kg. Type of series: functional, Mus musculus. The following applies: route intravenous. The essentials:
(§8)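 M5076 reticulum cell sarcoma sc in C57BL/6 mice (fragment passage); drug iv in 10% DMSO in saline, 0.01 mL/g, every other day ×5 from day 1; eight mice/group. %T/C from median survival ratio; T − C = difference in median days for treated vs untreated tumors to reach 1 g.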

The test system of series [19] is M109. Briefly: Optimal Antitumor Effect was expressed as T-C against M109, sc leukemia in mice (i.v.) 60 mg/kg. Type of series: functional, Mus musculus. The note with it: route intravenous. The essentials:
as §7

The test system of series [20] is M5076. Briefly: Optimal Antitumor Effect was expressed as T-C against M5076, sc leukemia in mice (i.v.) 40 mg/kg. Type of series: functional, Mus musculus. The note with it: route intravenous. The essentials: as §8
Series [21] has as its system M109. Briefly: Optimal Antitumor Effect was expressed as T-C against M109, sc leukemia in mice (i.v.) 30 mg/kg. It is filed as functional, Mus musculus. The following applies: route intravenous. The essentials:
as §7

The subject of series [22] is M109. Briefly: Optimal Antitumor Effect was expressed as % T/C against M109, sc leukemia in mice (i.v.) 32 mg/kg. It is filed as functional, Mus musculus. The note with it: route intravenous.
The subject of series [23] is M109. The series is described as follows: Optimal Antitumor Effect was expressed as % T/C against M109, sc leukemia in mice (i.v.) 30 mg/kg. Type of series: functional, Mus musculus. The following applies: route intravenous. The essentials: as §7
Series [24] relates to M5076. Briefly: Optimal Antitumor Effect was expressed as % T/C against M5076, sc leukemia in mice (i.v.) 36 mg/kg. It is filed as functional, Mus musculus. The note with it: route intravenous. The essentials: as §6
The test system of series [25] is Mus musculus. The series is described as follows: Average survival time of treated/control mice X 100 was determined at 7.5 mg/kg. Type of series: functional. The essentials: as §2
Series [26] deals with M109. The series is described as follows: Optimal Antitumor Effect was expressed as T-C against M109, sc leukemia in mice (i.v.) 48 mg/kg. Type of series: functional, Mus musculus. The note with it: route intravenous.
Another series relates to B16. The series is described as follows: Optimal Antitumor Effect was expressed as T-C against B16 i.d. leukemia in mice (i.p.) 100 mg/kg. The following applies: route intraperitoneal. Type of series: functional, Mus musculus.
Series [27] relates to Mus musculus. Briefly: Compound was tested for percent cures (60-day survivors) in mice at 7.5 mg/kg. It is filed as functional. The essentials: as §2
Series [28] concerns M109. Briefly: Optimal Antitumor Effect was expressed as % T/C against M109, ip leukemia in mice (i.p.) 60 mg/kg. The note with it: route intraperitoneal. It is filed as functional, Mus musculus. The essentials:
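M109 lung carcinoma ip in Balb/c-passaged line; drug ip every third day ×4 from day 1, as fine suspension in 10% DMSO in carboxymethylcellulose with Tween 80 (0.5 mL). Eight mice/group, ≥3 dose levels. %T/C = median survival treated/control ×100; deaths before day 10 counted as toxic.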

With `CS(=O)(=O)N(CCCl)N(C(=O)c1ccccc1)S(C)(=O)=O`, the Relative rate of decomposition was determined as 0.11 in series [1], 7.7 in series [3] and 223 in series [5]. Moreover, the Cures with Mus musculus [2] was found to be 20%. Besides, the Rate of decomposition is given as 7.86 (nM of drug) min-1 ml-1 in [4], 227 (nM of drug) min-1 ml-1 in series [7] and 1.02 (nM of drug) min-1 ml-1 in [9]. This compound also gave a T/C in the series on Mus musculus [6] of 160%. In addition, the Body weight in the series on L1210 [8] is on record as -7.7%.
Consider `COCC(=O)N(N(CCCl)S(C)(=O)=O)S(C)(=O)=O`, for which the Relative rate of decomposition in series [1] was found to be 0.3; in [3], 3; in series [5], 50.6. The Body weight with L1210 [10] was -8.4%. The Rate of decomposition in series [4] is given as 8.57 (nM of drug) min-1 ml-1; in series [7] it was 147 (nM of drug) min-1 ml-1; in series [9], 2.9 (nM of drug) min-1 ml-1. The compound also had a Cures in the series with Mus musculus [11] of 100%.
`CC(C)(C)C(=O)N(N(CCCl)S(C)(=O)=O)S(C)(=O)=O` returned a Cures in the series with Mus musculus [2] of 60%. Besides, the Rate of decomposition in [4] is 0.78 (nM of drug) min-1 ml-1; in series [7], 11 (nM of drug) min-1 ml-1; in series [9] it was “<= 0.1 (nM of drug) min-1 ml-1”. The same compound registered a T/C in the series on Mus musculus [6] of 302%. Further, in the series on L1210 [8], the Body weight is given as 0%.
`CS(=O)(=O)N(CCCl)N(S(C)(=O)=O)S(C)(=O)=O` yielded a Relative rate of decomposition in series [1] of 1. For the same compound, in the series on L1210 [12], the Body weight was -7.2%. This compound had a Cures in the series on Mus musculus [13] of 100%. Also, the Rate of decomposition in series [9] is 9.58 (nM of drug) min-1 ml-1.
`CCCC(=O)N(N(CCCl)S(C)(=O)=O)S(C)(=O)=O` returned a T/C with Mus musculus [14] of 207%. Moreover, in the series on L1210 [10], the Body weight turned out to be 0%. Moreover, the Rate of decomposition in [4] was 0.34 (nM of drug) min-1 ml-1; in [7], 10.3 (nM of drug) min-1 ml-1; in series [9] it was “<= 0.1 (nM of drug) min-1 ml-1”. For the same compound, the Cures in the series on Mus musculus [11] was found to be 20%.
As to `CC(=O)N(N(CCCl)S(C)(=O)=O)S(C)(=O)=O`, the T-C in the series with M5076 [15] amounted to 20.8 days; in the series on M109 [19] it was 3 days; with M5076 [20], 18.3 days; in the series with M109 [21], 10.5 days; in the series with M109 [26], 14.5 days; in the series with B16, 12 days. In the series on P388, the Cures/total amounted to 3. Further, the Body weight with L1210 [16] was 1%. For the same compound, the “Relative rate of decomposition” value in [1] was 0.03 (nM of drug) min-1 ml-1; in series [3], 3.7; in [5], 60.3. For the same compound, the T/C came to 133% in the series with M109 [17]; 156% with M5076 [18]; 136% in the series with M109 [22]; 128% with M109 [23]; 122% in the series with M5076 [24]; 341% with Mus musculus [25]. The T/C with M109 [28] was 231%. For the same compound, the Rate of decomposition is 0.89 (nM of drug) min-1 ml-1 in series [4], 14.5 (nM of drug) min-1 ml-1 in [7] and 0.24 (nM of drug) min-1 ml-1 in [9]. The Cures in the series with Mus musculus [27] turned out to be 80%.
As to `CCC(=O)N(N(CCCl)S(C)(=O)=O)S(C)(=O)=O`, in the series with Mus musculus [14], the T/C was found to be 217%. Further, the Body weight in the series with L1210 [10] is -6.4%. The Rate of decomposition in series [4] is on record as 0.45 (nM of drug) min-1 ml-1; in series [7] it was 12.8 (nM of drug) min-1 ml-1; in series [9], “<= 0.1 (nM of drug) min-1 ml-1”. In addition, the Cures with Mus musculus [11] was 90%.
